We go through six substances from article PMC11375721 (ACS Omega, 2024).

Data set [1] concerns the target PD-L1 (Homo sapiens, UniProt Q9NZQ7). The data set can be described thus: Saturation binding on A549-PDL1 cells. The conditions noted are these: 37 °C, 1 h. The gist of the method:
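Antibody-TCO was ligated with [18F]Tz in PBS (pH 7) at room temperature, and the purified conjugate was added at 0.08–10 nM to A549-PDL1 cells (2 × 10^5/well) for 1 h at 37 °C. Nonspecific binding used 100-fold excess unlabeled antibody added 1 h beforehand. Cell-bound activity was γ-counted. Each condition was run in triplicate, and Kd came from one-site specific-binding nonlinear regression.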

Data set [2] deals with A549-PDL1 cells. The data set can be described thus: Cellular uptake and internalization. It is filed as cell-based. An outline of the steps:
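A549 cells stably transfected with PD-L1 by lentiviral infection, grown in RPMI-1640 with 15% FBS at 37 °C, 5% CO2. Cells were incubated with in vitro ligated [18F]Tz-TCO-antibody for 30, 60, 120 and 180 min at 37 °C, then washed twice in ice-cold PBS. Surface activity was stripped with glycine HCl (1 mol/L, pH 2.2) for 10 min at 37 °C. The lysate gave the internalized fraction; washes plus lysate gave total uptake, γ-counted. Three experiments, each in triplicate.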

The test system of data set [3] is A549-PDL1 xenografts. The data set can be described thus: Pretargeted micro-PET/CT imaging. It is filed as in vivo, mice. The settings on record: for A549-PDL1 tumor uptake (PET): 1 h postinjection of [^18F]PEG12-Tz.
Data set [4] in a line: Estimated human dosimetry. The gist of the method: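 Male nude mice bearing A549-PDL1 xenografts were imaged by micro-PET/CT under 2–3% isoflurane on a heating pad, with OSEM reconstruction and %ID/g quantification. Pretargeted arm: atezolizumab-TCO 300 μg i.v., then 48 h later the 18F-tetrazine (3.7 MBq) i.v. Direct arm: [18F]Tz-TCO-atezolizumab 7.4 MBq/mouse i.v., imaged at 1, 2, 4, 6 and 8 h. Mouse data were extrapolated to human organ doses.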

Data set [5] has as its system A549-PDL1 xenografts. The data set can be described thus: In vivo pretargeting biodistribution. Also on record: species or system mice. The conditions noted are these: 1 h after [^18F]PEG12-Tz; for A549-PDL1 tumor uptake / blood uptake / bone uptake / brain uptake / gall bladder uptake / heart uptake / intestine uptake / kidney uptake / liver uptake / lung uptake / muscle uptake / spleen uptake / stomach uptake / tumor/blood / tumor/muscle: n = 3; for tumor/blood / tumor/muscle: biodistribution. The gist of the method: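 Male BALB/c nude mice (4–6 weeks, 13–18 g) received 5 × 10^6 A549-PDL1 and A549 cells in PBS subcutaneously behind the right armpit and were used once tumors reached 5–10 mm. Durvalumab-TCO or atezolizumab-TCO (300 μg in 150 μL PBS) was given i.v. by tail vein. After 24, 48 or 72 h, [18F]PEG12-Tz (1.85 MBq) was given i.v. Mice were killed 1 h later, and organs were weighed, γ-counted and expressed as %ID/g; n = 3. Controls: radioligand alone; blocking by co-injection of 50-fold molar excess atezolizumab plus 50 μg unlabeled tetrazine.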

Usually Kd stands for a measure of binding affinity in units of concentration. Low readings indicate a tighter complex, high ones a looser complex.

Sequence of PD-L1 (Q9NZQ7 19-290): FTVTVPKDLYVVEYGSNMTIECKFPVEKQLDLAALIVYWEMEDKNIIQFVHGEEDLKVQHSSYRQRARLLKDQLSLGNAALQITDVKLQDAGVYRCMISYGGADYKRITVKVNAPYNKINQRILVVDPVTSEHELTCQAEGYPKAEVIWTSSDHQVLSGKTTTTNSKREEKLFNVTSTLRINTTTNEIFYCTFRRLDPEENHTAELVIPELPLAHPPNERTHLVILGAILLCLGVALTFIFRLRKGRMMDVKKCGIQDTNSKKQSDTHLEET

As for “[^18F]Tz-TCO-atezolizumab: in vitro ligation product of [^18F]Tz with atezolizumab-TCO, directly labeled radioimmunoconjugate”, binding in data set [1] was characterised by a dissociation constant (Kd) of 1.38 nM. The cellular uptake in data set [2] (30 min) amounted to 3.76 % ID/10^6 cells. In data set [2] (180 min), this substance registered a cellular uptake of 9.85 % ID/10^6 cells and an internalization rate of 98.1%.

The substance “[^18F]Tz-TCO-durvalumab: in vitro ligation product of [^18F]Tz with durvalumab-TCO” gave a Kd in data set [1] of 2.39 nM. The cellular uptake in data set [2] (30 min) turned out to be 5.13 % ID/10^6 cells. Besides, in data set [2] (180 min), the cellular uptake came out at 8.40 % ID/10^6 cells and the internalization rate is 73.2%.

Turning to “atezolizumab pretargeted: pretargeting pair: atezolizumab-TCO injected first, [^18F]PEG12-Tz 24-72 h later, ligated in vivo”, the “A549-PDL1 tumor uptake (PET)” value in data set [3] (24 h interval) was found to be 0.79 ± 0.06 % ID/g. In addition, the “A549-PDL1 tumor uptake (PET)” value in data set [3] (48 h interval) amounted to 0.94 ± 0.16 % ID/g. In addition, in data set [3] (72 h interval), the “A549-PDL1 tumor uptake (PET)” value is recorded as 0.41 ± 0.04 % ID/g. In data set [3] (co-injection of unmodified anti-PD-L1 antibody or unlabeled tetrazine), the “accumulation in A549-PDL1 tumors under blocking” value is “could be blocked”. Further, in data set [4] (estimated human), the “lowering of total effective dose versus [^18F]Tz-TCO-atezolizumab” value was “over 7.5 fold”. Moreover, the “effective internal radiation dose” value in data set [4] (for men, as printed in main text) was 1.15 × 10^–3 μSv/MBq. In data set [5] (24 h after antibody-TCO 300 μg), the A549-PDL1 tumor uptake is 1.16 ± 0.06 % ID/g, the blood uptake is 1.72 ± 0.09 % ID/g, the bone uptake is on record as 0.38 ± 0.07 % ID/g and the brain uptake was 0.06 ± 0.01 % ID/g. In data set [5] (24 h after antibody-TCO 300 μg), this substance displayed a gall bladder uptake of 0.94 ± 0.11 % ID/g, a heart uptake of 0.93 ± 0.05 % ID/g, an intestine uptake of 0.51 ± 0.12 % ID/g and a kidney uptake of 2.04 ± 0.09 % ID/g. Besides, in data set [5] (24 h after antibody-TCO 300 μg), the liver uptake was determined as 0.87 ± 0.08 % ID/g, the lung uptake stood at 1.78 ± 0.34 % ID/g, the muscle uptake worked out at 0.26 ± 0.04 % ID/g and the spleen uptake is reported as 0.71 ± 0.04 % ID/g. Further, the stomach uptake in data set [5] (24 h after antibody-TCO 300 μg) worked out at 0.40 ± 0.16 % ID/g. In data set [5] (48 h after antibody-TCO 300 μg), this substance showed an A549-PDL1 tumor uptake of 1.65 ± 0.29 % ID/g, a blood uptake of 1.86 ± 0.15 % ID/g, a bone uptake of 0.28 ± 0.02 % ID/g and a brain uptake of 0.05 ± 0.01 % ID/g. In data set [5] (48 h after antibody-TCO 300 μg), this substance came in with a gall bladder uptake of 0.94 ± 0.24 % ID/g, a heart uptake of 1.02 ± 0.14 % ID/g, an intestine uptake of 0.62 ± 0.22 % ID/g and a kidney uptake of 2.82 ± 0.52 % ID/g. In data set [5] (48 h after antibody-TCO 300 μg), this substance yielded a liver uptake of 0.96 ± 0.18 % ID/g, a lung uptake of 1.65 ± 0.11 % ID/g, a muscle uptake of 0.31 ± 0.08 % ID/g and a spleen uptake of 0.71 ± 0.12 % ID/g. The substance also had a stomach uptake in data set [5] (48 h after antibody-TCO 300 μg) of 0.37 ± 0.06 % ID/g. In data set [5] (72 h after antibody-TCO 300 μg), this substance came in with an A549-PDL1 tumor uptake of 0.90 ± 0.23 % ID/g, a blood uptake of 1.48 ± 0.50 % ID/g, a bone uptake of 0.38 ± 0.03 % ID/g and a brain uptake of 0.05 ± 0.01 % ID/g. In data set [5] (72 h after antibody-TCO 300 μg), this substance gave a gall bladder uptake of 0.63 ± 0.21 % ID/g, a heart uptake of 0.74 ± 0.28 % ID/g, an intestine uptake of 0.55 ± 0.15 % ID/g and a kidney uptake of 2.22 ± 0.37 % ID/g. For the same substance, in data set [5] (72 h after antibody-TCO 300 μg), the liver uptake stood at 0.71 ± 0.16 % ID/g, the lung uptake is reported as 0.92 ± 0.06 % ID/g, the muscle uptake was 0.29 ± 0.06 % ID/g and the spleen uptake turned out to be 0.81 ± 0.13 % ID/g. In addition, the stomach uptake in data set [5] (72 h after antibody-TCO 300 μg) is listed as 0.32 ± 0.11 % ID/g.

Take “atezolizumab-TCO: atezolizumab (anti-PD-L1 antibody) modified with TCO-PEG4-NHS Ester, average 8 TCO per antibody”: in data set [5] (48 h after antibody-TCO 300 μg), the A549-PDL1 tumor uptake stood at 1.65 ± 0.15 % ID/g, the blood uptake was 1.86 ± 0.15 % ID/g and the lung uptake was 1.65 ± 0.11 % ID/g. Also, the “uptake in other organs such as the liver, muscles, bones, and intestines” value in data set [5] (48 h after atezolizumab-TCO) was less than 0.96 % ID/g.

In data set [5] (24 h after antibody-TCO 300 μg), “durvalumab pretargeted: pretargeting pair: durvalumab-TCO injected first, [^18F]PEG12-Tz 24-72 h later, ligated in vivo” yielded an A549-PDL1 tumor uptake of 2.52 ± 0.16 % ID/g, a blood uptake of 8.80 ± 0.50 % ID/g, a bone uptake of 1.16 ± 0.27 % ID/g and a brain uptake of 0.29 ± 0.07 % ID/g. In data set [5] (24 h after antibody-TCO 300 μg), this substance came in with a gall bladder uptake of 1.29 ± 0.08 % ID/g, a heart uptake of 2.66 ± 0.49 % ID/g, an intestine uptake of 0.54 ± 0.14 % ID/g and a kidney uptake of 3.12 ± 0.31 % ID/g. In data set [5] (24 h after antibody-TCO 300 μg), the liver uptake amounted to 1.93 ± 0.59 % ID/g, the lung uptake is 7.06 ± 1.90 % ID/g, the muscle uptake is recorded as 0.72 ± 0.10 % ID/g and the spleen uptake is given as 1.27 ± 0.22 % ID/g. In data set [5] (24 h after antibody-TCO 300 μg), the stomach uptake was determined as 0.50 ± 0.06 % ID/g, the tumor/blood was 0.29 ± 0.04 and the tumor/muscle was 3.51 ± 0.75. Besides, in data set [5] (48 h after antibody-TCO 300 μg), the A549-PDL1 tumor uptake turned out to be 1.91 ± 0.38 % ID/g, the blood uptake was determined as 6.08 ± 1.82 % ID/g, the bone uptake worked out at 0.98 ± 0.26 % ID/g and the brain uptake stood at 0.16 ± 0.04 % ID/g. In data set [5] (48 h after antibody-TCO 300 μg), this substance registered a gall bladder uptake of 1.11 ± 0.35 % ID/g, a heart uptake of 1.57 ± 0.27 % ID/g, an intestine uptake of 0.40 ± 0.07 % ID/g and a kidney uptake of 2.68 ± 0.46 % ID/g. In data set [5] (48 h after antibody-TCO 300 μg), this substance yielded a liver uptake of 1.19 ± 0.23 % ID/g, a lung uptake of 3.19 ± 1.02 % ID/g, a muscle uptake of 0.56 ± 0.20 % ID/g and a spleen uptake of 0.48 ± 0.34 % ID/g. For the same substance, in data set [5] (48 h after antibody-TCO 300 μg), the stomach uptake is 0.33 ± 0.09 % ID/g, the tumor/blood stood at 0.31 ± 0.07 and the tumor/muscle stood at 3.39 ± 0.46. In addition, in data set [5] (72 h after antibody-TCO 300 μg), the A549-PDL1 tumor uptake is listed as 1.60 ± 0.23 % ID/g, the blood uptake stood at 5.29 ± 0.50 % ID/g, the bone uptake was determined as 0.53 ± 0.04 % ID/g and the brain uptake was found to be 0.14 ± 0.01 % ID/g. In data set [5] (72 h after antibody-TCO 300 μg), this substance registered a gall bladder uptake of 0.99 ± 0.22 % ID/g, a heart uptake of 1.40 ± 0.28 % ID/g, an intestine uptake of 0.51 ± 0.15 % ID/g and a kidney uptake of 2.27 ± 0.37 % ID/g. In data set [5] (72 h after antibody-TCO 300 μg), this substance gave a liver uptake of 1.01 ± 0.16 % ID/g, a lung uptake of 2.01 ± 0.06 % ID/g, a muscle uptake of 0.43 ± 0.06 % ID/g and a spleen uptake of 0.62 ± 0.13 % ID/g. For the same substance, in data set [5] (72 h after antibody-TCO 300 μg), the stomach uptake came out at 0.75 ± 0.28 % ID/g, the tumor/blood worked out at 0.30 ± 0.02 and the tumor/muscle is given as 3.68 ± 0.98.

In data set [5] (24 h after antibody-TCO 300 μg), “durvalumab-TCO: durvalumab (anti-PD-L1 antibody) modified with TCO-PEG4-NHS Ester, average 12 TCO per antibody” had an A549-PDL1 tumor uptake of 2.52 ± 0.16 % ID/g, a blood uptake of 8.80 ± 0.50 % ID/g, a lung uptake of 7.06 ± 1.90 % ID/g and a tumor/blood of 0.29. This substance displayed a tumor/muscle in data set [5] (24 h after antibody-TCO 300 μg) of 3.51. The A549-PDL1 tumor uptake in data set [5] (48 h after antibody-TCO 300 μg) was found to be 1.91 ± 0.38 % ID/g. In data set [5] (72 h after antibody-TCO 300 μg), this substance returned an A549-PDL1 tumor uptake of 1.60 ± 0.23 % ID/g.
